Experimental data: the M2OR odorant receptor database
Numbering of substitutions follows the chain as printed.

Tests used:
Settings in all cases: stereoisomer not certain
OR2T6 C23G = system: T1, OR2T6 C23G
T1 sequence (whole entry): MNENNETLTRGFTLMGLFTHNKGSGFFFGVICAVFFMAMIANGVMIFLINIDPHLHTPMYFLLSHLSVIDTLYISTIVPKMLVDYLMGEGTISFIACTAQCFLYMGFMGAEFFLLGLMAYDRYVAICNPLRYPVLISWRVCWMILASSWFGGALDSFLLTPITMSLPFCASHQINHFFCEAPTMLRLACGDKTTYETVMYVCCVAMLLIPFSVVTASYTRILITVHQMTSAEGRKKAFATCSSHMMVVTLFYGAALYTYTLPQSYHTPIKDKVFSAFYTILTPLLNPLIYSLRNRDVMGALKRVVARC
Method in brief: (§1)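 Transient luciferase assays in mammalian cell lines were common, though methods varied by source. The values come from published papers and their supplementary material, with extra details from the original authors when needed. Responsive refers to a measured signal the original authors judged statistically different from baseline, and non-responsive (inactive) to the remainder.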

OR2T7 = system: T2, OR2T7
T2 sequence (whole entry): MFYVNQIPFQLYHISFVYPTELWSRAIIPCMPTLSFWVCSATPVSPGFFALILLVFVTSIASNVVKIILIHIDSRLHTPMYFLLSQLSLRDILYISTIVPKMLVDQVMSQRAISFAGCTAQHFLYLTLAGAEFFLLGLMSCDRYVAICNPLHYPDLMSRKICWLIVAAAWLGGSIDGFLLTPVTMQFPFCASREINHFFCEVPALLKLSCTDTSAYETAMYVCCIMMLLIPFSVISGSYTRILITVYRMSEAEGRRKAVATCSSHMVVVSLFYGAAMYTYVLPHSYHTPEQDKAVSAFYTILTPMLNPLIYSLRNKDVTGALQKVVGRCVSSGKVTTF
Method in brief: as §1

OR2T8 (Homo sapiens) = biological target: T3, OR2T8 (Homo sapiens) (UniProt A6NH00)
T3 sequence (whole entry): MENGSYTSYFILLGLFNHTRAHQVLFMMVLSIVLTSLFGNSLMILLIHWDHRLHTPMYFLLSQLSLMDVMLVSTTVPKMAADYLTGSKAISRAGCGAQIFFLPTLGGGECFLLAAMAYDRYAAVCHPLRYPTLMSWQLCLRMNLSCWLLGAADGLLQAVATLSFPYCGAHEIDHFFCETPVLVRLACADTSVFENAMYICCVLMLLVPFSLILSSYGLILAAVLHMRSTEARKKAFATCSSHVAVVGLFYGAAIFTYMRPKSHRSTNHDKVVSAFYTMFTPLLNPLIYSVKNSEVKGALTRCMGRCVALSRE
Method in brief: as §1

OR2V1 (Homo sapiens) = biological target: T4, OR2V1 (Homo sapiens) (UniProt Q8NHB1)
T4 sequence (whole entry): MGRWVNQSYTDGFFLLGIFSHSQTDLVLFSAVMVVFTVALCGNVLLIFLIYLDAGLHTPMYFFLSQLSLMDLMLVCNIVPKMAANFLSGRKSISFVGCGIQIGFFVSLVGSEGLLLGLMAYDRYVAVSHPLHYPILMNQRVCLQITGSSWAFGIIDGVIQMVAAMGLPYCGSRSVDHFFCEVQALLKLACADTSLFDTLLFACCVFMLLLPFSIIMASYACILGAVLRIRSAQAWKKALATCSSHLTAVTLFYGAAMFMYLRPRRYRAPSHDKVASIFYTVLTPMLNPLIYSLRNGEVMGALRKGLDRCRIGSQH
Method in brief: as §1

OR2V2 (Homo sapiens) = biological target: T5, OR2V2 (Homo sapiens) (UniProt Q96R30)
T5 sequence (whole entry): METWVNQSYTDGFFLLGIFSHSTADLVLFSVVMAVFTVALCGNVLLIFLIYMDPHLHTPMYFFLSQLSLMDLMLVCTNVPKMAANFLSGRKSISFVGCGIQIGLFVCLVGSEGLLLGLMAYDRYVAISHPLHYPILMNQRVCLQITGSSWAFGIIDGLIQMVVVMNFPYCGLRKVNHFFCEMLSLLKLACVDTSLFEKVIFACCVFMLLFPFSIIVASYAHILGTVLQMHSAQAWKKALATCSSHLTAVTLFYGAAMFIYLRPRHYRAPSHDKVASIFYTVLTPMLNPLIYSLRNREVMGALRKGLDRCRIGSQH
Method in brief: as §1

OR2W1 (Homo sapiens) = biological target: T6, OR2W1 (Homo sapiens) (UniProt Q9Y3N9)
T6 sequence (whole entry): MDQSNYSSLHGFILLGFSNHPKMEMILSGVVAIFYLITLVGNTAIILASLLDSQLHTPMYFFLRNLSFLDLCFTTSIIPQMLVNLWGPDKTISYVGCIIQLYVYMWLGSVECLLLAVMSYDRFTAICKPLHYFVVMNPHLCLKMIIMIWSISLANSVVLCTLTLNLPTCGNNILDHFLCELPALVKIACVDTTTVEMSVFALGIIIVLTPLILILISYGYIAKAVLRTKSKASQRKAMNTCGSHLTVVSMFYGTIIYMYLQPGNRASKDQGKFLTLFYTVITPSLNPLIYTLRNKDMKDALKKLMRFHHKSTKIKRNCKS
Method in brief: as §1

OR2W1 G96V = system: T7, OR2W1 G96V
T7 sequence (whole entry): T6 sequence (whole entry) with G96V
Method in brief: as §1

OR2W3 (Homo sapiens) = biological target: T8, OR2W3 (Homo sapiens) (UniProt Q7Z3T1)
T8 sequence (whole entry): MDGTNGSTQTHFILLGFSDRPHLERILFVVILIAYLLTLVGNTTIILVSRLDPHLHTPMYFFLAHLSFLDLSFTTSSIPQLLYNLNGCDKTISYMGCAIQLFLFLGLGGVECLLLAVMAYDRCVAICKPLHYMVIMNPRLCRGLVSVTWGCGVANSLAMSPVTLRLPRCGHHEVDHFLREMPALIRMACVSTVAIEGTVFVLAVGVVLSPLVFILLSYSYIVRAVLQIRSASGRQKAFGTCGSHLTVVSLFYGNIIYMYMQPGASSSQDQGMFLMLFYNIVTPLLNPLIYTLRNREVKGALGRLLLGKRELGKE
Method in brief: as §1

OR2W5P (Homo sapiens) = biological target: T9, OR2W5P (Homo sapiens) (UniProt A6NFC9)
T9 sequence (whole entry): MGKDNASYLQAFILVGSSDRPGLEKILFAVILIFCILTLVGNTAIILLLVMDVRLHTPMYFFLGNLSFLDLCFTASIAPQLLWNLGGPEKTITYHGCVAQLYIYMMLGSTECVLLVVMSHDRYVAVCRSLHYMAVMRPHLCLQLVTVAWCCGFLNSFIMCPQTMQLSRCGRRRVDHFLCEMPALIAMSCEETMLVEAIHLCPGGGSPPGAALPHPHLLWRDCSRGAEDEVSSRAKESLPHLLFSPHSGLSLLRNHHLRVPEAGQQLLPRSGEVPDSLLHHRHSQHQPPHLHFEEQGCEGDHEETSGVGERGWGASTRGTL
Method in brief: as §1

OR2Y1 (Homo sapiens) = biological target: T10, OR2Y1 (Homo sapiens) (UniProt Q8NGV0)
T10 sequence (whole entry): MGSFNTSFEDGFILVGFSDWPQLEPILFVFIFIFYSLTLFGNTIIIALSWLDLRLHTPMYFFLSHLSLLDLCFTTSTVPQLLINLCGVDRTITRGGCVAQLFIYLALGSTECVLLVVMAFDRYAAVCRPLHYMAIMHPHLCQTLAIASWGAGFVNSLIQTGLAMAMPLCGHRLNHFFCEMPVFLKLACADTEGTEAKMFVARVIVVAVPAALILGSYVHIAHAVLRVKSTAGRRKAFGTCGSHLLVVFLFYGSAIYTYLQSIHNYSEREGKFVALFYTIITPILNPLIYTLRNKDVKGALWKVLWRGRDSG
Method in brief: as §1

OR2Y1 = system: T11, OR2Y1
T11 sequence (whole entry): T10 sequence (whole entry) with V200L
Method in brief: as §1

OR2Z1 (Homo sapiens) = biological target: T12, OR2Z1 (Homo sapiens) (UniProt Q8NG97)
T12 sequence (whole entry): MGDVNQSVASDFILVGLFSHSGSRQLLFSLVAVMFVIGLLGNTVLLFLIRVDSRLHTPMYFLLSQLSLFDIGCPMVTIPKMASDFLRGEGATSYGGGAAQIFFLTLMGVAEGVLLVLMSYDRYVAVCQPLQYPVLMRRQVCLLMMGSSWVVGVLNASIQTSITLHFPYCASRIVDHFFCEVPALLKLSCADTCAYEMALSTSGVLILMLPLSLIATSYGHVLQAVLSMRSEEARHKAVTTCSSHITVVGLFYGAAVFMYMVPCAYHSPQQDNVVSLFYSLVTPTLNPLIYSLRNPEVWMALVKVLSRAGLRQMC
Method in brief: as §1

OR3A1 (Homo sapiens) = biological target: T13, OR3A1 (Homo sapiens) (UniProt P47881)
T13 sequence (whole entry): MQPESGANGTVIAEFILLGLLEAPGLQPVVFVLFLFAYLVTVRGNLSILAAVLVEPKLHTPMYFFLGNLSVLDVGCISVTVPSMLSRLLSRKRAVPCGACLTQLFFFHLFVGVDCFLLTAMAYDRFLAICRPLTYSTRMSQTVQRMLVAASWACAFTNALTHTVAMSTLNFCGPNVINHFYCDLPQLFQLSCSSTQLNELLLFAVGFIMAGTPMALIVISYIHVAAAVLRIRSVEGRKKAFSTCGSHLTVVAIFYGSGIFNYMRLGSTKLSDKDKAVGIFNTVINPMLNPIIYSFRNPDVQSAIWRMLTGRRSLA
Method in brief: as §1

OR3A1 = system: T14, OR3A1
T14 sequence (whole entry): T13 sequence (whole entry) with R125Q
Method in brief: as §1

OR3A2 (Homo sapiens) = biological target: T15, OR3A2 (Homo sapiens) (UniProt P47893)
T15 sequence (whole entry): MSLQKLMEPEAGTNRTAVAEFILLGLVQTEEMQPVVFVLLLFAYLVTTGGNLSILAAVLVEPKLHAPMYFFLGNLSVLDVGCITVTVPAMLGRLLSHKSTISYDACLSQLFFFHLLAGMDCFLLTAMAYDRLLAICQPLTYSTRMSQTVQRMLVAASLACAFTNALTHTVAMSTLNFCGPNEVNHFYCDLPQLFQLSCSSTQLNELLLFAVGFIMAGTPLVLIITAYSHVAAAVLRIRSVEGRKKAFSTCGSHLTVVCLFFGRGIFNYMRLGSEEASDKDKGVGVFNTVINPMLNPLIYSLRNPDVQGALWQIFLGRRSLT
Method in brief: as §1

OR3A2 R317K = system: T16, OR3A2 R317K
T16 sequence (whole entry): T15 sequence (whole entry) with R317K
Method in brief: as §1

OR3A3 (Homo sapiens) = biological target: T17, OR3A3 (Homo sapiens) (UniProt P47888)
T17 sequence (whole entry): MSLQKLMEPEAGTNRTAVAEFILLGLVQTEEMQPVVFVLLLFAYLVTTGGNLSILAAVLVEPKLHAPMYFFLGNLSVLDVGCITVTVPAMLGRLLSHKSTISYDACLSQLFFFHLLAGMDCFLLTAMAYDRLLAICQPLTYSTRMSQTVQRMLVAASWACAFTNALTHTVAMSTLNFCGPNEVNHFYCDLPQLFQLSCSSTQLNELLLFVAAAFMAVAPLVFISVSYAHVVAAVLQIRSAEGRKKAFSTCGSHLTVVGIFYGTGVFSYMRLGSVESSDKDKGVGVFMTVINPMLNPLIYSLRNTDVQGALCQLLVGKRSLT
Method in brief: as §1

OR2T7 (Homo sapiens) = biological target: T18, OR2T7 (Homo sapiens) (UniProt P0C7T2)
T18 sequence (whole entry): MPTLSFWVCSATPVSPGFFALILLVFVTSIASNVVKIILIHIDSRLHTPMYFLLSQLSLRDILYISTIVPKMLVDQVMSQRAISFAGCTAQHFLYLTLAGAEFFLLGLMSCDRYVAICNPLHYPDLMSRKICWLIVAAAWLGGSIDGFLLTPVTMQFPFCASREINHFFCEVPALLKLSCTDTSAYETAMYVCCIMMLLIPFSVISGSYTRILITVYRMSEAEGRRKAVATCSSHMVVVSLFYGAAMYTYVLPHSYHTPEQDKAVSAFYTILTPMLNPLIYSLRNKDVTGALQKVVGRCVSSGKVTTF
Method in brief: as §1

OR2W1 [1] = system: T19, OR2W1
T19 sequence (whole entry): T6 sequence (whole entry) with D296N
Method in brief: as §1

OR2W1 [2] = system: T20, OR2W1; remark: listed apart in the source
T20 sequence (whole entry): T6 sequence (whole entry) with M81V
Method in brief: as §1

Measured: odorant receptor agonist call

CCC1OC(C)=C(O)C1=O (stereo unspecified)
not listed: OR2T7 (Homo sapiens) | OR2W1 [1] | OR2W1 [2]
inactive: all other assays above

CC(=O)OCC=C(C)C
active: OR2W1 (Homo sapiens)

CCCCCO
inactive: OR2W1 (Homo sapiens)

CCC(C)c1nccnc1OC (stereo unspecified)
inactive: OR2W1 (Homo sapiens)

CCC1OC(=O)C(O)=C1C (stereo unspecified)
not listed: OR2T7 (Homo sapiens) | OR2W1 [1] | OR2W1 [2]
inactive: all other assays above

CC=CC(=O)C1=C(C)C=CCC1(C)C
inactive: OR2W1 (Homo sapiens)

CCCCCC(=O)C(C)C(C)=O (stereo unspecified)
active: OR2W1 [1] | OR2W1 [2]
not listed: OR2T6 C23G | OR2T7 | OR2W1 G96V | OR2Y1 | OR3A1 | OR3A2 R317K
inactive: all other assays above

CC(=O)OCc1ccccc1
active: OR2W1 (Homo sapiens)

COc1ccc2ccc(=O)oc2c1
inactive: OR2W1 (Homo sapiens)

CC(CO)CS (stereo unspecified)
not listed: OR2T6 C23G | OR2T7 | OR2W1 G96V | OR2Y1 | OR3A1 | OR3A2 R317K | OR2W1 [1] | OR2W1 [2]
inactive: all other assays above

CCCCCCCCCCO
active: OR2W1 (Homo sapiens)

CCC(C)C=O (stereo unspecified)
inactive: OR2W1 (Homo sapiens)

CC(=O)OCC=Cc1ccccc1
active: OR2W1 (Homo sapiens) | OR2W1 [1] | OR2W1 [2]
